Data from paper PMC7864382 (Clinical cancer research : an official journal of the …, 2020).
Several values for one entry are separate records, joined by “and”; a condition that tells them apart may be missing. Equal entries are not always repeated. Where two headings read alike, the source gives them in different places.

How the values were obtained:
[1] = tested on: pS6RP, p4EBP1, survivin in MDA-MB-468 and HCC1937 cells; experiment: Immunoblotting of mTOR pathway effectors and survivin; assay type: cell-based, Human; conditions: immunoblot, 50 nmol/L at 24 hours, 100 nmol/L at 72 hours; for pS6RP (mTOR pathway effector) level: alisertib-sensitive and -resistant TNBC cell lines
In short: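 Cells were seeded in 6-well plates for 24 h, then exposed to test compounds at 50 nmol/L for 24 h or 100 nmol/L for 72 h, alone or combined. Cells were harvested with trypsin/EDTA and lysed. 50 µg protein was run on 4–12% Bis-Tris gels and transferred to nitrocellulose. Primary antibodies (S6RP, pS6RP, 4EBP1, p4EBP1, survivin, α-tubulin) were used at 1:1,000 overnight, with DyLight secondaries and infrared imaging.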

[2] = tested on: CAL51 FUCCI cells; experiment: FUCCI cell-cycle analysis and relative growth; assay type: cell-based, Human; conditions: 100 nmol/L each, 0 to 96 hours
In short: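 CAL51 cells transduced with the FUCCI biosensor (G1 red, S/G2–M green) were plated and treated with each test compound at 100 nmol/L, alone or combined. Live-cell fluorescence microscopy in an environmentally controlled chamber ran from 0 to 96 h. Relative growth came from time-lapse image growth curves. Combination was compared with single agents at 72 and 96 h.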

[3] = tested on: CU_TNBC_004 PDX model; experiment: Tumor growth inhibition in TNBC PDX model CU_TNBC_004; assay type: in vivo, mouse; conditions: CU_TNBC_004 (alisertib-resistant); TAK-228 0.5 mg/kg daily, alisertib 30 mg/kg daily, p.o.; vs vehicle
In short: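 Tumor sections were implanted subcutaneously into both flanks by 12-gauge trocar. At an average of 150–300 mm³, mice were randomized to four arms: vehicle, 0.5 mg/kg daily, 30 mg/kg daily, or both combined, all by oral gavage. Caliper measurements and body weights were taken twice weekly; volume = length × width² × 0.52. TGI = [1 − (mean final treated volume/mean final vehicle volume)] × 100.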

[4] = tested on: CU_TNBC_007 PDX model; experiment: Tumor growth inhibition in TNBC PDX model CU_TNBC_007; assay type: in vivo, mouse; conditions: TAK-228 0.5 mg/kg daily, alisertib 30 mg/kg daily, vs vehicle
In short: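 PDX tumor sections were implanted subcutaneously via 12-gauge trocar into both flanks. At a mean of 150–300 mm³ mice were randomized to four arms: vehicle, 0.5 mg/kg daily, 30 mg/kg daily, or combination, all given by oral gavage. Calipers were read twice weekly and volume = length × width² × 0.52. TGI = [1 − (mean final treated volume / mean final vehicle volume)] × 100.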

[5] = tested on: CU_TNBC_004 PDX model; experiment: SA-β-gal staining and H&E of PDX tumors; assay type: in vivo, mouse
In short: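 PDX tumors were grown subcutaneously in both flanks. At 150–300 mm³ mice were randomized to vehicle, 0.5 mg/kg daily, 30 mg/kg daily, or combination by oral gavage. Tumors were OCT-embedded, frozen in liquid nitrogen, and cryosectioned. Slides were fixed and stained for SA-β-gal activity at pH 6.0. Matched H&E slides were reviewed by a pathologist to confirm tumor cells. Images were taken at 40×.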

[6] = tested on: CU_TNBC_004 PDX model; experiment: Immunofluorescence; assay type: in vivo, mouse; conditions: CU_TNBC_004 tumors
In short: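 PDX tumor pieces were implanted subcutaneously by trocar into both flanks. At 150–300 mm³ mice were randomized to vehicle, 0.5 mg/kg daily, 30 mg/kg daily, or combination, all by oral gavage. Frozen OCT tumor sections were fixed and blocked (1% BSA/PBS, 1 h, 37°C), then stained with BAX and DR5 primaries and Alexa Fluor 488/555 secondaries (1 h, 37°C). DAPI counterstain was followed by confocal imaging at 60×.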

[7] = Phase I trial pharmacokinetics in human plasma; assay type: in vivo
[8] = tested on: patients with advanced solid tumors
[9] = tested on: TNBC patients; conditions: alisertib monotherapy, 14 TNBC patients, phase II trial; cited from earlier work
[10] = tested on: patients with ER+/HER2− metastatic breast cancer; conditions: cited from earlier work
[11] = human; ref earlier clinical trials; cited from earlier work
[12] = human, plasma, oral, 1 mg, TAK-228 combo dose with alisertib, 1 mg cohort
[13] = human, plasma, oral, 1 mg, TAK-228 run-in dose (single agent), 1 mg cohort
[14] = human, plasma, oral, 3 mg, TAK-228 run-in dose (single agent), 3 mg cohort
[15] = single-agent alisertib, standard dosing schedule

CC(C)n1nc(-c2ccc3oc(N)nc3c2)c2c(N)ncnc21 [TAK-228]
p4EBP1 level [1]: decrease | survivin (antiapoptotic protein) level [1]: decrease | pS6RP (mTOR pathway effector) level [1]: decrease | Cell-cycle status (FUCCI) [2]: continued progression through the cell cycle | TGI [3]: 54.47% and 54.5% | TGI [4]: 30.73% and 30.7% | Senescent cells by SA-β-gal staining [5]: not observed | cytoplasmic BAX [6]: increase | half-life ([7]; TAK-228 combo dose with alisertib, 2 mg cohort): 6.0 ± 2.1 h | AUC [7, 12]: 47.4 ± 13.8 ng·h/mL | AUC [7, 13]: 46.7 ± 13.1 ng·h/mL | Cmax [7, 12]: 8.6 ± 4.2 ng/mL | Cmax [7, 13]: 7.7 ± 2.6 ng/mL | Cmax ([7]; human, plasma, oral, 2 mg, TAK-228 combo dose with alisertib, 2 mg cohort): 24.7 ± 13.6 ng/mL | Cmax ([7]; human, plasma, oral, 2 mg, TAK-228 run-in dose (single agent), 2 mg cohort): 24.2 ± 8.8 ng/mL | AUC [7, 14]: 154 ± 110 ng·h/mL | Cmax [7, 14]: 25.7 ± 9.4 ng/mL | Tmax ([7]; human, plasma, oral, 3 mg, Tmax, TAK-228 run-in dose (single agent), 3 mg cohort): 1.3 ± 1.1 h | Patients with adverse effects at least possibly related to the drug ([8]; 18 patients, combination treatment): 72% | Most common toxicities attributed to the drug(s) ([8]; attribution to TAK-228 alone, alisertib alone or both drugs): Rash | Dose reduction of the drug required ([8]; combination treatment, all dose levels): 3 patients | MTD / RP2D of TAK-228 in combination with alisertib ([8]; daily, continuous dosing, oral): 2 mg

COc1cc(Nc2ncc3c(n2)-c2ccc(Cl)cc2C(c2c(F)cccc2OC)=NC3)ccc1C(=O)O [alisertib]
survivin (antiapoptotic protein) level [1]: increase | pS6RP (mTOR pathway effector) level [1]: increase | Cell-cycle status (FUCCI) [2]: continued progression through the cell cycle | TGI [3]: 35.09% and 35.1% | TGI [4]: 51.74% and 51.7% | Senescent cells by SA-β-gal staining [5]: scattered senescent cells | MTD / RP2D of alisertib in combination with TAK-228 ([8]; b.i.d. days 1 to 7 of a 21-day cycle, oral): 30 mg | Most common toxicities attributed to the drug(s) ([8]; in vivo): neutropenia and fatigue | median progression-free survival [9]: 1.5 months | grade ≥3 neutropenia or stomatitis ([10]; intermittent alisertib schedule in combination with fulvestrant): no grade ≥3 neutropenia or stomatitis | grade 3 to 4 neutropenia [10, 15]: 57% | grade 3 to 4 stomatitis [10, 15]: 15% | half-life [11]: approximately 20 hours
